Published values of several laboratories.
Each line is one published result; the experiments were not run side by side.
Target: Tyrosine-protein kinase BTK (BTK, Homo sapiens, UniProt Q06187)

With `O=C(c1ccc(Nc2nccc(-c3cc4ccccc4s3)n2)cc1)N1CCC(N2CCCC2)CC1` the remaining binding was 87% (binding; competition with immobilised ligand; 1 µM).
With `CO[C@@H](C)c1c(Nc2ccc([C@H](N(C)C(=O)C3CCS(=O)(=O)CC3)C(F)(F)F)cc2)cnc2cc(Cl)nn12` the remaining binding was 100% (cell-free assay; competition with immobilised ligand; 1 µM).
For `O=C(NCC1CCOCC1)c1n[nH]cc1NC(=O)c1c(F)cccc1F`, the remaining binding was 91% (binding; competition with immobilised ligand; 1 µM).
`COc1ccnn2ncc(-c3ccnc(N(C)C)n3)c12` gave a remaining binding of 94% (binding; 1 µM).
The remaining binding of `O=C(NCCCN1CCOCC1)c1ccc(Nc2ncc(Cl)c(-c3ccc(Cl)s3)n2)cc1` is reported as 100% (binding; competition with immobilised ligand; 1 µM).
`Cc1nc(C2CCN(C(=O)c3ccc(OC(F)(F)F)cc3N)CC2)c2ncc(N3CCN(C)CC3)cc2n1` has a remaining binding of 87% (cell-free assay; competition with immobilised ligand; 1 µM).
`CN(C)c1nccc(-c2cnn3ncccc23)n1` has a remaining binding of 85% (binding; 1 µM).
`N#Cc1ccccc1CSc1nnc2c(n1)[nH]c1ccccc12` gave a remaining binding of 100% (binding; competition with immobilised ligand; 10 µM).
`CN(c1ccnc(CNc2nc(Nc3ccc4c(c3)CC(=O)N4)ncc2C(F)(F)F)n1)S(C)(=O)=O` gave a remaining binding of 63% (cell-free assay; competition with immobilised ligand; 1 µM).
`COc1cnc(Nc2cccc(S(N)(=O)=O)c2)nc1N1CCN(c2ccccc2)C(=O)C1` gave a remaining binding of 81% (binding; competition with immobilised ligand; 1 µM).
The remaining binding of `c1cnn2ncc(-c3ccnc(N4CCC45COC5)n3)c2c1` is reported as 89% (binding; 1 µM).
For `Nc1ncc2c(n1)-c1c([nH]c3ccc(C#CC4CC4)cc13)CCCC2`, the remaining binding was 61% (binding; competition with immobilised ligand; 1 µM).
With `COc1ncc2cc3ccccc3nc2c1C#N` the remaining binding was 100% (cell-free assay; competition with immobilised ligand; 5 µM).
The remaining binding of `Cn1cc(Cl)c2c(Oc3c(F)cc(Nc4cc(Cl)nc(N)n4)cc3F)ccnc21` is reported as 84% (cell-free assay; competition with immobilised ligand; 0.1 µM).
With `Cc1ccc(-n2nc(C(C)(C)C)cc2NC(=O)Nc2ccc(-n3c(N)c(C(N)=O)c4nc5ccc(NCCCN)cc5nc43)cc2)cc1` the remaining binding was 3.3% (cell-free assay; competition with immobilised ligand; 1 µM).
With `C[C@@H]1CN(c2ccc3ncc(-c4ccc5[nH]nc(C6CC6)c5c4)n3n2)C[C@H](C)O1` the remaining binding was 67% (binding; competition with immobilised ligand; 50 nM).
With `COc1cnc(Nc2cccc(S(N)(=O)=O)c2)nc1N1CCN(c2ccccc2)CC1` the remaining binding was 80% (binding; competition with immobilised ligand; 1 µM).
The remaining binding of `CCS(=O)(=O)c1cc2cc(C[C@](O)(CC(C)(C)c3ccc(F)cc3C(N)=O)C(F)(F)F)[nH]c2cn1` is reported as 100% (cell-free assay; competition with immobilised ligand; 1 µM).
`CN(C)c1ncc(F)c(-c2cnn3ncccc23)n1` has a remaining binding of 75% (binding; 1 µM).
For `O=C(Nc1cccnn1)N1CC(C/C=C/c2cncc(Oc3ccc(C(F)(F)F)cn3)n2)C1`, the remaining binding was 59% (cell-free assay; competition with immobilised ligand; 1 µM).
`CN(CCCC(F)(F)F)c1nccc(-c2cnn3ncccc23)n1` gave a remaining binding of 100% (binding; 1 µM).
With `O=C(O)[C@@H]1[C@@H](Cn2nnc3ccccc3c2=O)CC[C@H]1C(=O)c1ccc(OCCC2CCOCC2)cc1` the remaining binding was 100% (cell-free assay; competition with immobilised ligand; 1 µM).
With `C[C@@H]1CCN(c2nccc(-c3cnn4ncccc34)n2)C1` the remaining binding was 90% (binding; 1 µM).
`O=C(NCCCN1CCOCC1)c1ccc(Nc2nccc(-c3cc4ccccc4s3)n2)cc1` has a remaining binding of 77% (binding; competition with immobilised ligand; 1 µM).
